Data reported in ChEMBL document CHEMBL3425449, “Identification of MK-8133: An orexin-2 selective receptor antagonist with favorable development properties” (Bioorg Med Chem Lett, 2015).
Values after ≈ are worked out from the molar mass of the structure shown.

Key:
[1] = target: T1, Orexin/Hypocretin receptor type 1 (Homo sapiens, UniProt O43613); test: Displacement of [3H]-(S)-N-(biphenyl-2-yl)-1-(2-(1-methyl-1H-benzo[d]imidazol-2-ylthio)acetyl)pyrrolidine-2-carboxamide from human OX1R expressed in CHOK1 cells by radioligand binding assay; type: cell-based, CHO-K1
T1 sequence (O43613 whole entry): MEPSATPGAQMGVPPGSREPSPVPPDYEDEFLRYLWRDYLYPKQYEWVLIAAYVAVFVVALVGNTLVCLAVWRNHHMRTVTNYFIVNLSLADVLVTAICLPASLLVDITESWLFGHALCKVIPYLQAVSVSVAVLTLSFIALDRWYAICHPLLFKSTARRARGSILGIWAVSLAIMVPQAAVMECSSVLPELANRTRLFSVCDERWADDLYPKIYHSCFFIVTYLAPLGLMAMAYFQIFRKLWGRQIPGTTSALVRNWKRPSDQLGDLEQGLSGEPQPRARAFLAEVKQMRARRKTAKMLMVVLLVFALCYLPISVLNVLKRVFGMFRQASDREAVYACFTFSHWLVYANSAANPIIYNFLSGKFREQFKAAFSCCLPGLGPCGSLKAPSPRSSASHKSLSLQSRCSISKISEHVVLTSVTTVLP
In short: (§1)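 Radioligand competition binding on membranes from CHO-K1 cells overexpressing the human orexin receptor.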

CHO-K1 = test: Selectivity index, ratio of IC50 for human OX1R expressed in CHOK1 cells to IC50 for human OX2R expressed in CHOK1 cells by FLIPR assay; type: cell-based
In short: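 Ratio of OX1R FLIPR IC50 to OX2R FLIPR IC50. Both come from Ca2+-flux assays on human orexin receptors expressed in CHO-K1 cells, each averaged over n ≥ 2 experiments.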

[2] = target: T1, Orexin/Hypocretin receptor type 1; test: Antagonist activity against human OX1R expressed in CHOK1 cells assessed as inhibition of orexin A-induced […] Ca2+ mobilization by FLIPR assay; type: functional, cell-based, CHO-K1
In short: (§2)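 Cell-based FLIPR assay measuring Ca2+ flux as the functional read-out of orexin receptor antagonism. Target is the human orexin receptor expressed in CHO-K1 cells.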

Orexin receptor type 2 [3] = target: T2, Orexin receptor type 2 (Homo sapiens, UniProt O43614); test: Displacement of [3H]-(S)-N-(2-(1H-pyrrol-1-yl)phenyl)-1-(2-(1-methyl-1H-benzo[d]imidazol-2-ylthio)acetyl)pyrrolidine-2-carboxamide from human OX2R expressed in CHOK1 cells by radioligand binding assay; type: cell-based, CHO-K1; in short: as §1
T2 sequence (O43614 whole entry): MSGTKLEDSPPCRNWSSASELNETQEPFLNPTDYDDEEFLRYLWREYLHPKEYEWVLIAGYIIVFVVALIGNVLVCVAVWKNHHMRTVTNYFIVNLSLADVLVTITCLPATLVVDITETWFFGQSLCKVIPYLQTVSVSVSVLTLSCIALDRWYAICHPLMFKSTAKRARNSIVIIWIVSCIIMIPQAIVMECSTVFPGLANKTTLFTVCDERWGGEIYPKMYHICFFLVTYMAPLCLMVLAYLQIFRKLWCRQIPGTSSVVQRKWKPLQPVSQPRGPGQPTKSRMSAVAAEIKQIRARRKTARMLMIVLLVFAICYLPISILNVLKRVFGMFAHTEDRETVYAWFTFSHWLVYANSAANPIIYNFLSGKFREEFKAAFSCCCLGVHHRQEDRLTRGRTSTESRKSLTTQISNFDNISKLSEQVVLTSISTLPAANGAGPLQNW

Orexin receptor type 2 [4] = target: T2, Orexin receptor type 2; test: Antagonist activity against human OX2R expressed in CHOK1 cells assessed as inhibition of orexin A-induced […] Ca2+ mobilization by FLIPR assay; type: functional, cell-based, CHO-K1; in short: as §2
[5] = Intrinsic clearance in human microsomes; type: ADME, Microsome
[6] = Lipophilicity, log D of the compound by HPLC method; type: physicochemical
[7] = Solubility of the compound at pH 7; type: physicochemical; settings: buffer
[8] = Half life in dog at 10 mg/kg, po or 2 mg/kg, iv; type: ADME, organism-based, Canis lupus familiaris; settings: in vivo
In short: (§3)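 Dog pharmacokinetics determined after intravenous and oral administration.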

[9] = Half life in Wistar Han rat at 10 mg/kg, po or 2 mg/kg, iv; type: ADME, organism-based; settings: in vivo
In short: (§4)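 Pharmacokinetics in Wistar Han rats (n = 2) after intravenous and oral dosing. Oral dose was 10 mg/kg in PEG400:Tween80/water 40:10:50. IV dose was 2 mg/kg in DMSO/PEG400/water 20:60:20.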

[10] = Oral bioavailability in dog at 10 mg/kg; type: ADME, organism-based, Canis lupus familiaris; settings: in vivo; in short: as §3
[11] = Volume of distribution at steady state in dog at 10 mg/kg, po or 2 mg/kg, iv; type: ADME, organism-based, Canis lupus familiaris; settings: in vivo, read-out: Vdss; in short: as §3
[12] = Clearance in Wistar Han rat at 10 mg/kg, po or 2 mg/kg, iv; type: ADME, organism-based; settings: in vivo; in short: as §4
[13] = Volume of distribution at steady state in Wistar Han rat at 10 mg/kg, po or 2 mg/kg, iv; type: ADME, organism-based; settings: in vivo, read-out: Vdss; in short: as §4
[14] = Clearance in dog at 10 mg/kg, po or 2 mg/kg, iv; type: ADME, organism-based, Canis lupus familiaris; settings: in vivo; in short: as §3
[15] = Oral bioavailability in Wistar Han rat at 10 mg/kg; type: ADME, organism-based; settings: in vivo; in short: as §4

| SMILES | Ki [1] [µM] | Ratio IC50 (CHO-K1) | IC50 [2] [µM] | Ki (Orexin receptor type 2 [3]) [µM] | IC50 (Orexin receptor type 2 [4]) [µM] | also measured |
| --- | --- | --- | --- | --- | --- | --- |
| C[C@@H]1CC[C@@H](Oc2cc(C(F)(F)F)ccn2)CN1C(=O)c1ccccc1-n1nccn1 | 0.064 | 21 | 0.37 | 0.0002 | – | – |
| CSc1ccnc(O[C@@H]2CC[C@@H](C)N(C(=O)c3ccccc3-n3nccn3)C2)c1 | 0.039 | 16 | 0.11 | 0.0002 | 0.0067 | – |
| C[C@@H]1CC[C@@H](Oc2cc(I)ccn2)CN1C(=O)c1ccccc1-n1nccn1 | 0.059 | 57 | – | 0.0004 | 0.0072 | – |
| C[C@@H]1CC[C@@H](Oc2cc(F)ccn2)CN1C(=O)c1ccccc1-n1nccn1 | 0.43 | 68 | – | 0.0039 | – | – |
| C[C@@H]1CC[C@@H](Oc2cc(S(C)(=O)=O)ccn2)CN1C(=O)c1ccccc1-n1nccn1 | 0.35 | 33 | 0.51 | 0.0009 | 0.016 | – |
| C#Cc1ccnc(O[C@@H]2CC[C@@H](C)N(C(=O)c3ccccc3-n3nccn3)C2)c1 | 0.049 | 23 | 0.24 | 0.0006 | 0.01 | – |
| Cc1cccc(O[C@@H]2CC[C@@H](C)N(C(=O)c3ccccc3-n3nccn3)C2)n1 | 0.012 | 23 | 0.745 | 0.0076 | 0.033 | – |
| CCOC(=O)c1ccccc1C(=O)N1C[C@H](Oc2cc(C#N)ccn2)CC[C@H]1C | – | 349 | 7.1 | – | 0.021 | CLint scaled [5]: 37 mL/min/kg; logD ([6]; read-out: logD): 3.2; solubility ([7]; read-out: solubility): 121 µM (≈ 47.6 µg/mL) |
| Cc1ccc(O[C@@H]2CC[C@@H](C)N(C(=O)c3ccccc3-n3nccn3)C2)nc1 | 0.037 | 16 | 0.142 | 0.0026 | 0.009 | – |
| C[C@@H]1CC[C@@H](Oc2cc(C#N)ccn2)CN1C(=O)c1ccccc1CC(F)(F)F | – | > 312 | > 10 | – | 0.032 | CLint scaled [5]: 132 mL/min/kg; logD ([6]; read-out: logD): 3.6; solubility ([7]; read-out: solubility): 95 µM (≈ 38.3 µg/mL) |
| Cc1cccnc1O[C@@H]1CC[C@@H](C)N(C(=O)c2ccccc2-n2nccn2)C1 | 4.76 | – | – | 0.621 | – | – |
| C[C@@H]1CC[C@@H](Oc2ccccn2)CN1C(=O)c1ccccc1-n1nccn1 | 14 | – | – | 2.4 | – | – |
| COC(=O)c1ccnc(O[C@@H]2CC[C@@H](C)N(C(=O)c3ccccc3-n3nccn3)C2)c1 | 0.31 | 82 | 1.8 | 0.0039 | 0.022 | – |
| CCc1ccnc(O[C@@H]2CC[C@@H](C)N(C(=O)c3ccccc3-n3nccn3)C2)c1 | 0.057 | 28 | 0.31 | 0.0006 | 0.011 | – |
| C[C@@H]1CC[C@@H](Oc2cc(Br)ccn2)CN1C(=O)c1ccccc1-n1nccn1 | 0.13 | 37 | 0.38 | 0.0018 | 0.01 | – |
| C[C@@H]1CC[C@@H](Oc2cc(Cl)ccn2)CN1C(=O)c1ccccc1-n1nccn1 | 0.12 | 51 | – | 0.0014 | 0.011 | – |
| C[C@@H]1CC[C@@H](Oc2cc(N(C)C)ccn2)CN1C(=O)c1ccccc1-n1nccn1 | 1.4 | 12 | 1.5 | 0.0045 | 0.13 | – |
| CC(C)OC(=O)c1ccccc1C(=O)N1C[C@H](Oc2cc(C#N)ccn2)CC[C@H]1C | – | 87 | 3.3 | – | 0.038 | logD ([6]; read-out: logD): 3.6; solubility ([7]; read-out: solubility): 115 µM (≈ 46.9 µg/mL) |
| C[C@@H]1CC[C@@H](Oc2cc(-c3ccccc3)ccn2)CN1C(=O)c1ccccc1-n1nccn1 | 0.36 | 54 | 2.4 | 0.0038 | 0.045 | – |
| C[C@@H]1CC[C@@H](Oc2cc(C#N)ccn2)CN1C(=O)c1ccccc1-n1nccn1 | 0.83 | 293 | 3.8 | – | 0.013 | half-life [8]: 1.1 h; CLint scaled [5]: 16 mL/min/kg; logD ([6]; read-out: logD): 3; solubility ([7]; read-out: solubility): 148 µM (≈ 57.5 µg/mL); half-life [9]: 1.7 h; bioavailability [10]: 13%; Vd [11]: 1.5 L/kg; clearance [12]: 18 mL/min/kg; Vd [13]: 1.7 L/kg; clearance [14]: 27 mL/min/kg; bioavailability [15]: 17% |
| Cc1ccnc(O[C@@H]2CC[C@@H](C)N(C(=O)c3ccccc3-n3nccn3)C2)c1 | 0.166 | 49 | 0.788 | 0.0026 | – | – |
| COc1ccnc(O[C@@H]2CC[C@@H](C)N(C(=O)c3ccccc3-n3nccn3)C2)c1 | 0.14 | 49 | – | 0.0013 | – | – |
| C[C@@H]1CC[C@@H](Oc2cc(C(=O)N(C)C)ccn2)CN1C(=O)c1ccccc1-n1nccn1 | 0.47 | > 105 | > 10 | 0.0065 | 0.095 | – |
| Cc1nc(-c2ccccc2C(=O)N2C[C@H](Oc3cc(C#N)ccn3)CC[C@H]2C)no1 | – | 361 | 8.4 | – | 0.025 | half-life [8]: 1.5 h; CLint scaled [5]: 23 mL/min/kg; logD ([6]; read-out: logD): 3; solubility ([7]; read-out: solubility): 162 µM (≈ 65.4 µg/mL); half-life [9]: 1.3 h; bioavailability [10]: 54%; Vd [11]: 0.54 L/kg; clearance [12]: 30 mL/min/kg; Vd [13]: 1.3 L/kg; clearance [14]: 4.6 mL/min/kg; bioavailability [15]: 26% |
| C[C@@H]1CC[C@@H](Oc2cc(C#N)ccn2)CN1C(=O)c1ccccc1OC(F)F | – | > 314 | > 10 | – | 0.037 | CLint scaled [5]: 43 mL/min/kg; logD [6]: ND(Insoluble); solubility [7]: Insoluble |
